Data: ChEMBL document CHEMBL2176962, “Repositioning HIV-1 integrase inhibitors for cancer therapeutics: 1,6-naphthyridine-7-carboxamide as a promising scaffold with drug-like properties” (J Med Chem, 2012)

Tests used:
SK-BR-3 = experiment: Cytotoxicity against human SKBR3 cells incubated for 72 hrs by MTT assay; type: functional, cell-based; conditions: SK-BR-3, 72 h
HT-29 = experiment: Cytotoxicity against human HT-29 cells incubated for 72 hrs by MTT assay; type: functional, cell-based; conditions: HT-29, 72 h
In short: (§1)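 Cells were kept in DMEM (MDA-MB-435, MCF7, LNCaP) or RPMI (HT29, HCT116) with 10% heat-inactivated FBS and 2 mM L-glutamine, subconfluent and in exponential growth. They were seeded, allowed to adhere overnight, then exposed continuously to compound (10 mM DMSO stock) for 72 h. MTT was added to 0.3 mg/mL final for 3–4 h at 37 °C, formazan was dissolved in DMSO, and absorbance was read at 570 nm. Runs were in triplicate; IC50 came from log concentration versus percent cell kill.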

HCT-116 [1] = experiment: Cytotoxicity against p53 expressing human HCT116 cells incubated for 72 hrs by MTT assay; type: functional, cell-based; conditions: HCT-116, 72 h; in short: as §1
LNCaP = experiment: Cytotoxicity against human LNCAP cells incubated for 72 hrs by MTT assay; type: functional, cell-based; in short: as §1
MDA-MB-435 = experiment: Cytotoxicity against human MDA-MB-435 cells incubated for 72 hrs by MTT assay; type: functional, cell-based; conditions: MDA-MB-435, 72 h; in short: as §1
HCT-116 [2] = experiment: Cytotoxicity against p53 deficient human HCT116 cells incubated for 72 hrs by MTT assay; type: functional, cell-based; conditions: HCT-116, 72 h; in short: as §1
MCF7 = experiment: Cytotoxicity against human MCF7 cells incubated for 72 hrs by MTT assay; type: functional, cell-based; conditions: MCF7, 72 h; in short: as §1
[3] = target: Vascular endothelial growth factor receptor 2 (Homo sapiens) (UniProt P35968); conditions: at 10 µM
[4] = target: Proto-oncogene tyrosine-protein kinase Src (Homo sapiens) (UniProt P12931); experiment: Inhibition of SRC at 10 uM incubated for 60 mins using poly(Glu,Tyr)4:1 substrate and 10 uM ATP by ELISA
In short: (§2)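 ELISA with Poly(Glu,Tyr)4:1 (20 μg/mL) precoated as substrate and 10 μM ATP, in 50 mM HEPES pH 7.4, 20 mM MgCl2, 0.1 mM MnCl2, 0.2 mM Na3VO4, 1 mM DTT. Compound was tested at 10 μM, in duplicate. Kinase reaction ran 60 min at 37 °C. Phosphotyrosine was detected with PY99 and HRP anti-mouse IgG, developed with o-phenylenediamine/H2O2, stopped with H2SO4 and read at 492 nm. Inhibition = [1 − A492 treated/A492 control] × 100%. References: lapatinib (ErbB2) and PP2 (Src), each at 10 μM.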

[5] = Therapeutic index, ratio of CC50 for human C8166 cells to EC50 for HIV1 3B; type: cell-based; conditions: read-out: Ratio CC50/EC50
In short: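 Therapeutic index was calculated as the C8166 MTT CC50 divided by the HIV-1 IIIB syncytium-reduction EC50.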

[6] = target: T1, Human immunodeficiency virus type 1 integrase (Human immunodeficiency virus 1, UniProt Q7ZJM1); experiment: Inhibition of HIV1 integrase 3'-processing activity using [32P]-labeled linear oligonucleotide substrate
[7] = test system: Human immunodeficiency virus 1; experiment: Antiviral activity against HIV1 3B infected in human C8166 cells assessed as reduction in virus-induced cytopathogenicity measured after 3 days by syncytium reduction assay; type: functional, organism-based; conditions: Human immunodeficiency virus 1, 3B, C8166, 72 h
In short: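 C8166 cells (4 × 10⁵ mL⁻¹), grown in RPMI-1640 with 10% heat-inactivated FCS and kept in log phase, infected with HIV-1 IIIB at MOI 0.06 in the presence of serial compound dilutions. AZT served as positive control. After 3 days, syncytia were counted by inverted microscope. EC50 was derived from percent inhibition of syncytium number relative to infected control.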

[8] = Toxicity against human C8166 cells incubated for 72 hrs by MTT assay; type: cell-based
In short: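 C8166 cells were seeded with serial compound dilutions in triplicate and incubated at 37 °C, 5% CO2 for 72 h. MTT (5 mg/mL in PBS) was added for 4 h, and formazan was dissolved in 50% DMF-20% SDS. Absorbance was read at 595/630 nm. CC50 was taken from the dose-response curve.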

[9] = target: T1, Human immunodeficiency virus type 1 integrase; experiment: Inhibition of HIV1 integrase strand transfer activity using [32P]-labeled linear oligonucleotide substrate
[10] = target: Receptor tyrosine-protein kinase erbB-2 (Homo sapiens) (UniProt P04626); experiment: Inhibition of ErbB2 at 10 uM incubated for 60 mins using poly(Glu,Tyr)4:1 substrate and 10 uM ATP by ELISA; in short: as §2
HEY = experiment: Cytotoxicity against human HEY cells incubated for 72 hrs by MTT assay; type: functional, cell-based

T1 sequence (Q7ZJM1 whole entry): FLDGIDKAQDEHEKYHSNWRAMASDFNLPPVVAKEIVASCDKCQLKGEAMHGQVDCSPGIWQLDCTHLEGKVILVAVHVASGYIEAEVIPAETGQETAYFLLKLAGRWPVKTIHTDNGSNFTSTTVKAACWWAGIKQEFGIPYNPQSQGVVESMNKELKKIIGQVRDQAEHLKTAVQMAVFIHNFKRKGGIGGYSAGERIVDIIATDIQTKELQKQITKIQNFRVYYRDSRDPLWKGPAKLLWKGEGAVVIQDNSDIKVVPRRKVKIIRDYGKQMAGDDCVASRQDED
Receptor tyrosine-protein kinase erbB-2 (Homo sapiens), sequence (P04626 whole entry): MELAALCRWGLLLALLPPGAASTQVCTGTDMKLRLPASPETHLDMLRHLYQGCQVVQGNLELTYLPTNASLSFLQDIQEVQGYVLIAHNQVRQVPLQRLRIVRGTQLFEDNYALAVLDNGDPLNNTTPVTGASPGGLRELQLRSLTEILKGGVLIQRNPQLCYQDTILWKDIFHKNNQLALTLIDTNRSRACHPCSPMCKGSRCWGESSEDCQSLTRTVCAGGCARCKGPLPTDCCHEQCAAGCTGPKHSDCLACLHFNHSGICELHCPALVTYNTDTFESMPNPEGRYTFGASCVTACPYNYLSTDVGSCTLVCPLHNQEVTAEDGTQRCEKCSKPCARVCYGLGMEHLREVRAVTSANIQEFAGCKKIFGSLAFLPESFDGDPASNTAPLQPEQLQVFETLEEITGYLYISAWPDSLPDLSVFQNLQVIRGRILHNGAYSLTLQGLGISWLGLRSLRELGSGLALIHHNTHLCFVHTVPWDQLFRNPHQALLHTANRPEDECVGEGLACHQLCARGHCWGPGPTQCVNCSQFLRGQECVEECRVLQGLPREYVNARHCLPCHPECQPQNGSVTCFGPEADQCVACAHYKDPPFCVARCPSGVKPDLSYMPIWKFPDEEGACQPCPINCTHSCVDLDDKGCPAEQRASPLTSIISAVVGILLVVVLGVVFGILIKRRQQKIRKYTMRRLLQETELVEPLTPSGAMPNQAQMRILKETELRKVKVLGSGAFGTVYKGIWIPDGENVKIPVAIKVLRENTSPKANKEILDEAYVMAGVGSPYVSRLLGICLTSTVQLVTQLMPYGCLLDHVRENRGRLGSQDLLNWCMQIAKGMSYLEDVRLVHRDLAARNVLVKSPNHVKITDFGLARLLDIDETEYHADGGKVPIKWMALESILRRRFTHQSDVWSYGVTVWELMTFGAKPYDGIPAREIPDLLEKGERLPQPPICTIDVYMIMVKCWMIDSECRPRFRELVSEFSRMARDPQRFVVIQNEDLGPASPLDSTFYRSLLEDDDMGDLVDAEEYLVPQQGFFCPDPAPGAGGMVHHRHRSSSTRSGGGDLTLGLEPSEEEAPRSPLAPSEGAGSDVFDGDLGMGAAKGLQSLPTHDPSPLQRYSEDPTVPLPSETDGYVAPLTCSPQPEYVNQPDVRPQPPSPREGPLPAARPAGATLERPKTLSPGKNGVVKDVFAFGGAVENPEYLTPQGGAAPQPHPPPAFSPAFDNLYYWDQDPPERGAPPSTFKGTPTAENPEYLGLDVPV
Proto-oncogene tyrosine-protein kinase Src (Homo sapiens), sequence (P12931 2-536 limits assumed): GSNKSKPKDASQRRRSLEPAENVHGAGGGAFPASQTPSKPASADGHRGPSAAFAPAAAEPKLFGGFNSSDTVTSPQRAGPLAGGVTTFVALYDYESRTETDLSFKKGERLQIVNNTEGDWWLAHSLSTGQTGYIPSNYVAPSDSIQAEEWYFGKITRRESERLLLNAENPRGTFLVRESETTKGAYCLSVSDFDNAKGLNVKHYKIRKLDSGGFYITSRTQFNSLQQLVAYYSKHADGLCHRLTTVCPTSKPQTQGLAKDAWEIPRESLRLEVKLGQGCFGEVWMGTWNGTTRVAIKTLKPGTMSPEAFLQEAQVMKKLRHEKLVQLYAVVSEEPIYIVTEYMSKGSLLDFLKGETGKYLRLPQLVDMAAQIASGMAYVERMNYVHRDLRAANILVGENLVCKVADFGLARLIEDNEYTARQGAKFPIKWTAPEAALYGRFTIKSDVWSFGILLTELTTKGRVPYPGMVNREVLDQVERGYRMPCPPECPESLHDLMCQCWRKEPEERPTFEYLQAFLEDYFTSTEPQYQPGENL
Vascular endothelial growth factor receptor 2 (Homo sapiens), sequence (P35968 whole entry): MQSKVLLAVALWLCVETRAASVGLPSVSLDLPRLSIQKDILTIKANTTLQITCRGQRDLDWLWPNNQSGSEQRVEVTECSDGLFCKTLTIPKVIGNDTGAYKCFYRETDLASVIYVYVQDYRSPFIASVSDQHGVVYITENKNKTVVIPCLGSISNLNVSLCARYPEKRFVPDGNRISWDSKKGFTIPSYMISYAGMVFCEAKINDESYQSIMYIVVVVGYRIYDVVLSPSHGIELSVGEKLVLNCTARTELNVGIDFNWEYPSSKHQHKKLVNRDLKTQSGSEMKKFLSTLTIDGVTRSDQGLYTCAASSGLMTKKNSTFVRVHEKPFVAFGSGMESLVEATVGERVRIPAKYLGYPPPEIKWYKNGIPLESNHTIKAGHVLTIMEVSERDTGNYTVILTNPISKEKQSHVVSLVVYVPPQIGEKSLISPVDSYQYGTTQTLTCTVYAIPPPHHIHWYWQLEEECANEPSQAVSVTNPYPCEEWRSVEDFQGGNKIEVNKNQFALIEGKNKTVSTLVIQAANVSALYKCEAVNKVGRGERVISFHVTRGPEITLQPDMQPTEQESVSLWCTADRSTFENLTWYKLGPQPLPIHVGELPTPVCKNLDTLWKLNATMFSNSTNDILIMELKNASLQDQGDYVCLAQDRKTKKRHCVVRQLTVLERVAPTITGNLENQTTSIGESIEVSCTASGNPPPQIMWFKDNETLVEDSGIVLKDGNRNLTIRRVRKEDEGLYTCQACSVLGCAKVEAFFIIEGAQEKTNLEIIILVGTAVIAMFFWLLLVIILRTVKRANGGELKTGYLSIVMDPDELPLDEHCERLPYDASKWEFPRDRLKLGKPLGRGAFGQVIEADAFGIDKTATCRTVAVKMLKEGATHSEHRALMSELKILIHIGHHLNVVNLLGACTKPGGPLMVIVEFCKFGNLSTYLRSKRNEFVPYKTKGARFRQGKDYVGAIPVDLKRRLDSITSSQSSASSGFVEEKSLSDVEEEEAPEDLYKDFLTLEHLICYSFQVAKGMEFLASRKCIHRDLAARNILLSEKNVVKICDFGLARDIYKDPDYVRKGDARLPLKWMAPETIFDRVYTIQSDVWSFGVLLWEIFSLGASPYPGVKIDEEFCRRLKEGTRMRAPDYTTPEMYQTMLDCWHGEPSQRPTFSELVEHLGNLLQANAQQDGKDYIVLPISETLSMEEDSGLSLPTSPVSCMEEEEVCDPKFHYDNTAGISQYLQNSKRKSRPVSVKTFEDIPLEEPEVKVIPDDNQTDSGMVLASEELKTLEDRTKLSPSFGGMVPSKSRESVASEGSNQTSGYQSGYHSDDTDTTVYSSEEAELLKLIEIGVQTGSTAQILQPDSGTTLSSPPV

SMILES	inhibition [3] [%]	inhibition [4] [%]	IC50 [6] [µM]	EC50 [7] [nM]	IC50 [9] [nM]	inhibition [10] [%]	IC50 (SK-BR-3) [nM]	IC50 (HT-29) [µM]	IC50 (HCT-116 [1]) [µM]	IC50 (LNCaP) [µM]	IC50 (MDA-MB-435) [µM]	IC50 (HCT-116 [2]) [µM]	IC50 (MCF7) [µM]	selectivity ratio [5]	CC50 at 72 h [8] [µM]	IC50 (HEY) [µM]
O=C(NCCCNc1c(C(=O)NCc2ccc(F)cc2)nc(Br)c2cccnc12)c1ccccc1	–	–	–	–	–	–	1000	> 10	> 10	> 10	> 20	> 10	2	–	–	–
O=C(NCc1ccc(F)cc1)c1nc(Br)c2cccnc2c1NCCO	–	–	> 100	48900	69000	–	–	–	> 20	–	> 20	> 20	–	4.8	232	–
CS(=O)(=O)Oc1c(C(=O)NCc2ccc(F)cc2)nc(Br)c2cccnc12	–	–	> 111	11800	13000	–	–	–	> 20	–	> 20	> 20	–	4	48	–
COC(=O)CNc1c(C(=O)NCc2ccc(F)cc2)nc(Br)c2cccnc12	–	–	–	–	–	–	1000	> 10	> 10	5	10	> 10	> 10	–	–	–
O=C(NCc1ccc(F)cc1)c1nc(NCCc2c[nH]c3ccccc23)c2cccnc2c1O	–	–	14	368	1000	–	–	–	–	–	13	–	12	114	42	–
CNCCCNc1c(C(=O)NCc2ccc(F)cc2)nc(Br)c2cccnc12	–	–	–	–	–	–	1000	> 10	9	8	11	> 10	> 10	–	–	–
CC(C)(C)OC(=O)N1CCC(Nc2c(C(=O)NCc3ccc(F)cc3)nc(Br)c3cccnc23)CC1	–	–	–	–	–	–	1000	> 10	> 10	> 10	20	9	> 10	–	–	–
Nc1cccc(Nc2c(C(=O)NCc3ccc(F)cc3)nc(Br)c3cccnc23)c1	–	–	–	–	–	–	> 10000	> 10	> 10	8	8	> 10	8	–	–	–
O=C(NCc1ccc(F)cc1)c1nc(NCCO)c2cccnc2c1O	–	–	9.5	29	300	–	–	–	–	–	> 20	–	–	3140	91	–
N[C@H]1CC[C@H](NC(=O)c2nc(Br)c3cccnc3c2NCc2ccc(F)cc2)CC1	–	0	–	–	–	3	2800	–	6.4	–	6.6	–	–	–	–	7.1
O=C(NCc1ccc(F)cc1)c1nc(Br)c2cccnc2c1N1CCNCC1	4	29	–	–	–	–	6000	10	> 10	4.5	8	> 10	7	–	–	–
O=C(NCc1ccc(F)cc1)c1nc(N2CCCCS2(=O)=O)c2cccnc2c1O	–	13	11	5	300	8	–	–	2	–	6	2	2	26400	132	–
N[C@H]1CC[C@H](Nc2c(C(=O)NCc3ccc(F)cc3)nc(N3CCCCS3(=O)=O)c3cccnc23)CC1	–	–	–	–	–	–	8500	> 10	> 10	8	5	> 10	13	–	–	–
O=C(NCc1ccc(F)cc1)c1nc(Br)c2cccnc2c1O	–	–	14	11100	500	–	–	–	> 20	–	15	> 20	–	7.2	80	–
N[C@H]1CC[C@H](Nc2c(C(=O)NCc3ccccc3)nc(Br)c3cccnc23)CC1	–	–	–	–	–	0	8000	–	7	–	7	–	–	–	–	8
CC(C)(C)n1nc(-c2ccc(Cl)cc2)c2c(N)ncnc21	–	94	–	–	–	–	–	–	–	–	–	–	–	–	–	–
CC(C)(C)OC(=O)N1CCN(c2c(C(=O)NCc3ccc(F)cc3)nc(Br)c3cccnc23)CC1	–	–	–	–	–	–	3000	> 10	> 10	> 10	10	> 10	> 10	–	–	–
COc1cccc(CNC(=O)c2nc(Br)c3cccnc3c2N[C@H]2CC[C@H](N)CC2)c1	–	–	–	–	–	0	6000	–	6	–	7	–	–	–	–	7

Now from value to compound, other results behind:

inhibition [3] [%]	inhibition [4] [%]	IC50 [6] [µM]	EC50 [7] [nM]	IC50 [9] [nM]	inhibition [10] [%]	SMILES	IC50 (SK-BR-3) [nM]	IC50 (HT-29) [µM]	IC50 (HCT-116 [1]) [µM]	IC50 (LNCaP) [µM]	IC50 (MDA-MB-435) [µM]	IC50 (HCT-116 [2]) [µM]	IC50 (MCF7) [µM]	selectivity ratio [5]	CC50 at 72 h [8] [µM]	IC50 (HEY) [µM]
0	17	–	–	–	–	CN(C)CCCNc1c(C(=O)NCc2ccc(F)cc2)nc(Br)c2cccnc12	1000	6	> 10	8	7	> 10	7	–	–	–
–	–	6.9	52	200	–	C[C@H](CO)Nc1nc(C(=O)NCc2ccc(F)cc2)c(O)c2ncccc12	–	–	–	–	> 20	–	–	1330	69	–
–	–	11	2	700	–	CS(=O)(=O)NCCCCCCN(c1nc(C(=O)NCc2ccc(F)cc2)c(O)c2ncccc12)S(C)(=O)=O	–	–	3	–	20	4	7	18500	37	–
10	15	–	–	–	–	NCCCNc1c(C(=O)NCc2ccc(F)cc2)ncc2cccnc12	> 10000	> 10	> 10	> 10	16	> 10	> 10	–	–	–
–	23	6	27	200	11	O=CNCCCCCCNc1nc(C(=O)NCc2ccc(F)cc2)c(O)c2ncccc12	–	–	4	–	16	6	19	7370	199	–
–	–	> 111	5020	31000	–	Cc1ccc(S(=O)(=O)Oc2c(C(=O)NCc3ccc(F)cc3)nc(Br)c3cccnc23)cc1	–	–	> 20	–	> 20	> 20	–	6.2	31	–
–	–	34	3	700	–	CS(=O)(=O)NCCCN(c1nc(C(=O)NCc2ccc(F)cc2)c(O)c2ncccc12)S(C)(=O)=O	–	–	15	–	> 20	7	> 20	21300	64	–
8	7	–	–	–	1	Nc1ccc(Nc2c(C(=O)NCc3ccc(F)cc3)nc(Br)c3cccnc23)cc1	4000	> 10	10	7	7	7	4	–	–	–
–	–	7.8	23	300	–	C[C@@H](CO)Nc1nc(C(=O)NCc2ccc(F)cc2)c(O)c2ncccc12	–	–	–	–	> 20	–	–	4650	107	–
